# Measurements as given in ChEMBL document CHEMBL4513216, “Probing the Open Global Health Chemical Diversity Library for Multistage-Active Starting Points for Next-Generation Antimalarials” (ACS Infect Dis, 2020).
# Assay: Toxicity liver stage against HepG2, at 10uM
# Assay type: cell-based
# Parameters: test concentration 10 uM, cell line HepG2-A16-CD81EGFP
# Details: human, HepG2-A16-CD81EGFP cells; read-out: INHIBITION
# In short: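 Uninfected HepG2-A16-CD81EGFP cells, 3 × 10^3 per well, 1536-well, plated on prespotted compound at 10 μM final, parasite-free screening media added to match infected plates; puromycin 10 μM positive, DMSO 0.5% negative; run in parallel with 48 h PbLuc assay at 37 °C, 5% CO2; viability by CellTiter-Glo luminescence, normalized to controls.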
row,SMILES,cytotoxicity at 10 µM [%]
1,CNC(=O)CN([C@H]1C[C@H]2CCOC[C@H]2C1)S(=O)(=O)c1ccccc1,-1.63
2,OC[C@H]1CN2CCN(c3ccccn3)C[C@@H]2[C@@H]1c1ccccc1,-0.0603
3,CSc1ccc(C(=O)N2CC(=O)N(Cc3cccs3)CC(O)C2)cc1 (stereo unspecified),2.31
4,O=C(CC1NC(N2CCc3ccccc3C2)=NC1=O)Nc1ccccc1 (stereo unspecified),2.96
5,CC(C)c1nnc(NC(=O)CN2C(=O)c3ccccc3NC2C(C)C)s1 (stereo unspecified),-10.2
6,O=C(C1CC(=O)N(c2n[nH]c3cc(Br)ccc23)C1)N1CCSCC1 (stereo unspecified),-1.91
7,COCC(=O)N1CCN(c2cc(-n3cccc3)nc(C)n2)CC1,-6.81
8,CCOCc1ncn2c1CN(C(=O)Nc1cccc(F)c1)CC2,1.03
9,CN(C)C(=O)N1CC[C@@H](O)[C@@H]1Cc1cnn(C)c1,7.02
10,Cn1c(=O)[nH]c(=O)n2c(CC(=O)NCc3ccccc3)cnc12,7.77
11,Cc1cnc(NC(=O)C(C)Oc2ccc3c(c2)OCO3)s1 (stereo unspecified),-5.22
12,CCc1nc(NCCn2cccn2)c2c(n1)c(C)nn2C,5.97
13,CCC(C)NC(=O)c1nn(C)c(NC(=O)c2ccccc2OC)c1F (stereo unspecified),-6.24
14,CCNS(=O)(=O)c1cccc(CSC)c1,5.5
15,Cc1cc(C(=O)N(C)Cc2cccs2)nc(N2CCOCC2)n1,4.45
16,Cc1cc(C)n(CC(=O)N2CCC(c3ccn4nccc4n3)CC2)n1,-0.0825
17,CCC(C)NC(=O)c1cc(S(=O)(=O)N(C)C)c(C)s1 (stereo unspecified),-2.75
18,Cc1cc(C)nc(Nc2nccnc2C2CCCN(C(CO)CO)C2)n1 (stereo unspecified),0.216
19,Cn1ccnc1CNC(=O)CC1CCCCO1 (stereo unspecified),1.24
20,Cc1cnc(-c2nc(C3CCN(Cc4ccccc4C)CC3)no2)cn1,4.08
21,Cc1cccc(C2CCCN(S(=O)(=O)c3cccnc3)C2)n1 (stereo unspecified),4.05
22,Cc1[nH]ccc1C(=O)N1CCOCC12CCCC2,4.14
23,CCS(=O)(=O)NCCN1CCN(C(C#N)c2ccccc2)CC1 (stereo unspecified),-4.04

row,SMILES,cytotoxicity at 10 µM [%]
1,O=C1CCCN1CCc1nc(-c2ccsc2)no1,-1.22
2,CC(C)CC(NC(=O)c1ccc[nH]1)C(=O)N1CCC(CO)CC1 (stereo unspecified),6.74
3,Cc1cc(C(=O)Cn2cnnc2[S+](C)[O-])cc(C)c1F (stereo unspecified),4.31
4,O=C(Cn1cnc(NC(=O)c2ccccn2)n1)NCc1ccccc1,9.97
5,CS(=O)(=O)CCCNC1CCCN(Cc2noc(C3CC3)n2)C1 (stereo unspecified),1.15
6,CS(=O)(=O)c1ccc(OCCNCc2cccc(O)c2)cc1,2.21
7,O=C(NCCOc1ncc(Cl)cc1Cl)c1cccnc1,-3.23
8,CCc1nnc2n1CCN(C(=O)c1cnc(-c3cccs3)s1)C2,-3.28
9,O=C(CCN1CCCCCC1c1ccco1)N1CCOCC1 (stereo unspecified),6.14
10,CCOC(C)C(=O)NCCNS(C)(=O)=O (stereo unspecified),-5.29
11,CC1CCCN1C1CCN(C(=O)c2cccc(F)c2)CC1 (stereo unspecified),5.93
12,c1ccc2[nH]c(C3CCN(Cc4nnc(C5CC5)o4)CC3)cc2c1,3.65
13,Cc1ncc(CNC(=O)c2oc3ccccc3c2CN(C)C)s1,13.5
14,CC1N(c2cnn(C)c2)C(=O)COC12CCN(Cc1ccoc1)CC2 (stereo unspecified),0.997
15,CN1CC2(COCCN(c3ncccn3)C2)OCC1=O (stereo unspecified),-112
16,CS(=O)(=O)Nc1ccc(-n2c(CCCO)nc3ccccc32)cn1,-3.14
17,CCC(C(=O)NCC1CCN(c2cnn(C)c(=O)c2)CC1)n1cccn1 (stereo unspecified),6.01
18,O[C@@]1(CNCCCNc2cccnc2)CCCN2CCCC[C@@H]21,-3
19,Cc1cc(CC(C)Nc2ncnc3cccc(F)c23)[nH]n1 (stereo unspecified),26.4
20,NC(=O)c1ccc(C2CCCN2C(=O)Cn2nc3ccccc3n2)s1 (stereo unspecified),9.15
21,Cc1nsc(NC(=O)NC2CCCOC2)n1 (stereo unspecified),16
22,Cc1cccc(CN2C[C@@H](CN3CCCN(C)CC3)[C@@H](CO)C2)n1,-7.57
23,Cc1cc(C)nc(N2CCN(Cc3cc4n(n3)CCNC4)CC2)n1,-8.46

row,SMILES,cytotoxicity at 10 µM [%]
1,CCN(CC)CCn1cnc(-c2ccccc2)c1-c1cnc(C)s1,3.33
2,CCCC1CCN(C(=O)c2coc(COc3ccc(OC)cc3)n2)C1 (stereo unspecified),-0.551
3,CCc1oc(C(=O)N2CCC(N(CC)C(C)=O)C2)cc1CN(CC)CC (stereo unspecified),8.31
4,CC(c1cccc(-c2ncccc2C#N)c1)N(C)C (stereo unspecified),-5.4
5,CN(C)C(=O)c1coc(COc2ccccc2)n1,-7.3
6,Cc1ccc(C(C(=O)NCc2n[nH]c(N)n2)N(C)C)cc1 (stereo unspecified),0.529
7,COc1ccc(NC2CCCN(Cc3cnc(N(C)C)s3)C2)cc1OC (stereo unspecified),3.46
8,CCCc1nc(N2CC[C@@H](c3ccc4c(c3)OCO4)[C@H](O)C2)no1,-9.87
9,CCCN1CCN(C(=O)c2cnccc2C)[C@H]2CS(=O)(=O)C[C@H]21,-1.7
10,O=C(O)CN1CCc2onc(C(c3ccccc3)c3ccccc3)c2C1,-0.849
11,CN(Cc1cc2cc(F)ccc2[nH]1)C(=O)C1CC(=O)N(C(C)(C)C)C1 (stereo unspecified),0.993
12,CN1CC2(CCCN(Cc3nnc(-c4cccc(F)c4)o3)C2)OC1=O (stereo unspecified),-1.66
13,CC(C)c1noc(CN2CCC3(CCCO3)CCC2=O)n1 (stereo unspecified),0.145
14,CC(C)c1nn(C)c(N(C)C)c1CNCc1ccc2c(c1)OCCO2,-12.6
15,Cc1ccc(OCCN2CCC(c3ccnn3CCO)CC2)cc1,-3.29
16,CCN1CCOC(CNCc2ccccc2OCc2ccncc2)C1 (stereo unspecified),-8.57
17,CC(=O)N1CCCN(C(=O)c2ccc(Cn3ccccc3=O)o2)CC1,-1.4
18,Cc1ccc(CC(=O)N2CCOCC2c2ncon2)cc1 (stereo unspecified),-2.03
19,CC(C(=O)N1CCCN(Cc2ccc(C#N)cc2)CC1)n1cccn1 (stereo unspecified),-5.6
20,CCN1CCN(C2CCN(Cc3nc(CCOC)no3)CC2)C1=O,-9.44
21,Cn1c(NCC(O)c2ccc(Cl)cc2)c(C#N)c(=O)n(C)c1=O (stereo unspecified),-3.27
22,Cc1cc(C)n(C2CCCN(C(=O)Cc3cccc(F)c3)C2)n1 (stereo unspecified),-8.09
23,Cc1nc(CN2CCCC(NCCCOc3ccc(F)cc3)C2)no1 (stereo unspecified),-7.03

row,SMILES,cytotoxicity at 10 µM [%]
1,CN(CC(=O)NC1(C)CCS(=O)(=O)C1)Cc1ccc(Br)cc1 (stereo unspecified),-1.4
2,Cn1cc(CCC(=O)N2CCCC(n3cncn3)C2)cn1 (stereo unspecified),-15.1
3,Cc1ccc(C)c(S(=O)(=O)CCN2CCc3c(ncn3C)C2)c1,-12.5
4,Cc1cccnc1NC(=O)NCc1cccnc1OC(C)C,-8.75
5,Cc1cc(CN(Cc2cccs2)CC2CCCO2)on1 (stereo unspecified),-10.1
6,CCCc1n[nH]c(C2CN(C(=O)CCn3ccccc3=O)CCO2)n1 (stereo unspecified),-0.438
7,Cc1nn(C)c(N(C)C)c1CNCc1cccnc1OC(C)C,-0.924
8,Cc1ccc(N2CCCC(NCc3ccccn3)C2)nn1 (stereo unspecified),0.301
9,O=C(NCCn1ccnc1)N1CCN(Cc2ccsc2)CC1,-15.3
10,COC(=O)c1cccn1C1CCN(S(=O)(=O)c2ccccc2)CC1,-11.1
11,O=C(COc1ccccc1Cl)N1CCCC(n2ccnc2)C1 (stereo unspecified),-21.9
12,CC(Cn1cccn1)NC(=O)NCc1ccc(S(C)(=O)=O)cc1 (stereo unspecified),3.64
13,O=C(CCc1ccsc1)N1CCC(N2CCNC2=O)CC1,-0.546
14,Cc1cn2c(n1)CCC(NC(=O)c1csc(C(C)C)n1)C2 (stereo unspecified),-16.4
15,Cc1nc(C)n(C2CCCN(C(=O)Cc3n[nH]c4ccccc34)C2)n1 (stereo unspecified),-11.7
16,CCn1cnnc1C1CCN(C(=O)c2ccc(C(=O)OC)s2)CC1,-8.16
17,CC(C)c1cc(NC(=O)CN2CCCC2Cn2cccn2)on1 (stereo unspecified),-8.35
18,CCc1noc(C)c1C(=O)N1CCCC1Cn1cc(C)cn1 (stereo unspecified),-6.46
19,CC(C)c1nn(C)c(N2CCOCC2)c1CN[C@H](C)CO,-7.67
20,Cc1nc(CN(Cc2cccs2)C2CCS(=O)(=O)C2)oc1C (stereo unspecified),-6.46
21,Cc1ccc(Cl)cc1N1CCC(CNC(=O)CCn2ccnn2)C1 (stereo unspecified),-5.72
22,CCc1nc(CC(=O)N2CCn3c(nnc3C(C)C)C2)cs1,-6.72
23,Cc1cnn(CC2CCCN2C(=O)c2cc3ccccc3[nH]2)c1 (stereo unspecified),-0.433

row,SMILES,cytotoxicity at 10 µM [%]
1,CCS(=O)(=O)N1CC[C@H]2CO[C@H](CN(C)C)[C@H]2C1,-72
2,CCn1cc2c(n1)CN(CC1CC1)CC2COCC1CC1 (stereo unspecified),-1.26
3,CCS(=O)(=O)N1CCc2c(nc(C3CCCN3)nc2NC)C1 (stereo unspecified),-10.2
4,CNC(=O)CN1CCCC12CCN(Cc1c[nH]cn1)CC2,0.312
5,COCCC(=O)N1CCCC2(CCCN2Cc2ccccc2F)C1 (stereo unspecified),8.01
6,O=S(=O)(c1cccs1)N1Cc2nc(CN3CCCCC3)oc2C1,-121
7,COCC1CN(c2ncc(F)cn2)Cc2cnn(C)c21 (stereo unspecified),4.02
8,Cn1ccnc1CN1CCc2onc(COCC3CC3)c2C1,6.86
9,Cc1cccc(C(=O)N2C[C@@H](C)[C@@]3(CCN(c4ccsc4)C3=O)C2)n1,-78.9
10,Cc1ncnc2c1CCN(C(=O)c1ccncc1)CC2,12
11,CCC(C)N1Cc2c(C(=O)N3CCOCC3)nn(C)c2C1 (stereo unspecified),-95.9
12,O=S(=O)(C1CC1)N1CCC2(CCCN(c3ncccn3)C2)C1 (stereo unspecified),-4.02
13,O=C(c1cccs1)N1CC[C@@H](N2CCOCC2)[C@@H]1Cc1ccccc1,-81.6
14,N#Cc1cccc(CN2C[C@H](OCC3CCOCC3)[C@H]3COC[C@H]32)c1,-0.82
15,CN(C)CCNC(=O)c1cc(-c2cnc(N3CCOCC3)nc2)cn1C,-78.2
16,Cc1cccc(N2CCC3(CCN(C(=O)c4cccnc4)CC3)C2)n1,-0.482
17,Cn1ccnc1CN1CCN2C[C@H](OCc3cccnc3)C[C@H]2C1,-1.29
18,CC(C)CNC(=O)[C@H]1C[C@H]2CN(C(=O)Nc3ccc(F)cc3)C[C@@H]1O2,0.428
19,Cc1cc(C)c(Cn2cncn2)cc1CN1CC[C@@H]2CC[C@H](C1)N2,-3.96
